Key:
Assay type in all cases: functional, Homo sapiens
HUVEC [1] = experiment: Effect on DKK1 gene expression in serum-starved HUVEC after 6 hrs by microarray analysis relative to control
Outline: (§1)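 Confluent serum-starved HUVEC (primary, pooled from 3–5 donors, passage ≤4) treated with 2 μM compound or DMSO vehicle in 2.5% FBS for 6 h or 24 h. Total RNA hybridized to Illumina Human-HT12 arrays, background-corrected, vst-transformed and rsn-normalized. Differential expression versus DMSO by moderated paired t-test (p < 0.05, |log2 fold change| > 0.5).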

HUVEC [2] = experiment: Effect on LDLR gene expression in serum-starved HUVEC after 6 hrs by microarray analysis relative to control
Outline: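 Serum-starved confluent HUVEC (pooled from 3–5 donors, passage ≤4) were treated with 2 μM compound or vehicle in 2.5% FBS for 6 h or 24 h, and total RNA was isolated. Hybridization was on Illumina Human-HT12. Data were processed with bgAdjust, vst and rsn normalization. Changes versus DMSO were called by moderated paired t-test at p < 0.05 and |log2 fold change| > 0.5.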

HUVEC [3] = experiment: Effect on CDCA5 gene expression in serum-starved HUVEC after 6 hrs by microarray analysis relative to control
Outline: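 Serum-starved confluent HUVEC treated with 2 μM compound or DMSO in 2.5% FBS for 6 h or 24 h; RNA hybridized to Illumina Human-HT12 arrays. Data background-corrected, vst-transformed and rsn-normalized. Differential probes called by moderated paired t-test (limma) at p < 0.05 and log2 fold change >|0.5| vs DMSO.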

HUVEC [4] = experiment: Effect on CYTL1 gene expression in serum-starved HUVEC after 6 hrs by microarray analysis relative to control; outline: as §1
HUVEC [5] = experiment: Effect on COL4A3BP gene expression in serum-starved HUVEC after 24 hrs by microarray analysis relative to control; outline: as §1
HUVEC [6] = experiment: Effect on AURKA gene expression in serum-starved HUVEC after 24 hrs by microarray analysis relative to control; outline: as §1
HUVEC [7] = experiment: Effect on FUCA1 gene expression in serum-starved HUVEC after 24 hrs by microarray analysis relative to control; outline: as §1

COc1ccc(Cn2nc(-c3ccccc3)c3cc(Nc4ccc(N5CCN(C)CC5)cc4)nc(N4CCN(C)CC4)c32)cc1
fold change (FC) (HUVEC [1]): 0.1994 | fold change (FC) (HUVEC [2]): 0.9404 | fold change (FC) (HUVEC [3]): 0.0694 | fold change (FC) (HUVEC [4]): 0.0261 | fold change (FC) (HUVEC [5]): -0.1456 | fold change (FC) (HUVEC [6]): -0.6725 | fold change (FC) (HUVEC [7]): -1.0254

— ChEMBL document CHEMBL3856209, “Novel pyrazolopyridine derivatives as potential angiogenesis inhibitors: Synthesis, biological evaluation and transcriptome-based mechanistic analysis” (Eur J Med Chem, 2016)
